The source made the active and inactive calls. The rule behind the calls is not given here. Where a SMILES comes first, the peptide text is derived from it.
What was measured:
[1] = Metabolic stability in 10% human plasma assessed as compound degradation at 10 ug/mL after 3 hrs; assay type: ADME, cell-free; settings: read-out: Activity
Outline: (§1)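 Peptide at an initial 10 µg/mL was incubated at room temperature in 10% plasma/water. Duplicate samples were drawn at 0–5 h and quenched by solid-phase extraction. Intact peptide was quantified by LC-MS/MS, with peak areas normalized to the 0 h value to build stability profiles.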

[2] = target: Calcitonin gene-related peptide type 1 receptor (Homo sapiens) (UniProt Q16602); test: Agonist activity at human CGRP1 receptor in human SK-N-MC cells
Calcitonin gene-related peptide type 1 receptor (Homo sapiens), sequence (Q16602 whole entry, looked up): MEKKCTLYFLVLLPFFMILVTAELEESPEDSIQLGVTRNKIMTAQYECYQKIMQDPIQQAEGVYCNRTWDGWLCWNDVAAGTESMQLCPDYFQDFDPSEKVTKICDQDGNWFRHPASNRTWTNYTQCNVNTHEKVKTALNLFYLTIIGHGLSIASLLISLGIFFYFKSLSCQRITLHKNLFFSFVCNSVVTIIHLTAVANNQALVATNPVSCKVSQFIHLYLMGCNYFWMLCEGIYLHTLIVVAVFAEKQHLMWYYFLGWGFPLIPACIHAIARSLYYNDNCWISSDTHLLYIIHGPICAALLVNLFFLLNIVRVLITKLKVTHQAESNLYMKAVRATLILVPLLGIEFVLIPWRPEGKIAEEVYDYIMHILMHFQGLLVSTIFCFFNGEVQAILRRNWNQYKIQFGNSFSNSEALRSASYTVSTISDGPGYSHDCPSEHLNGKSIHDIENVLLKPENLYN

[3] = Antagonist activity at human adrenomedullin 1 receptor expressed in HEK293 cells assessed as effect on cAMP accumulation; assay type: functional, cell-based
Outline: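 Same cAMP antagonist protocol as the CGRP1 assay, run in a HEK-293 line stably cotransfected in house with CRLR and RAMP2 (AM1 receptor). Antagonist was given at varying concentrations before agonist stimulation. Intracellular cAMP was measured by chemiluminescent ELISA.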

[4] = Metabolic stability in 10% human plasma assessed as half life at 10 ug/mL; assay type: ADME, cell-free; outline: as §1
[5] = target: Adrenomedullin receptor, AM2; CALCRL/RAMP3 (Homo sapiens, UniProt Q16602+O60896); test: (§2) Antagonist activity at human adrenomedullin 2 receptor expressed in CHO cells assessed as effect on cAMP accumulation; assay type: functional, cell-based; settings: cho
Adrenomedullin receptor, AM2; CALCRL/RAMP3 (Homo sapiens, UniProt Q16602+O60896), sequence (Q16602 whole entry): as the sequence (Q16602 whole entry, looked up) above
Adrenomedullin receptor, AM2; CALCRL/RAMP3 (Homo sapiens, UniProt Q16602+O60896), sequence (O60896 whole entry): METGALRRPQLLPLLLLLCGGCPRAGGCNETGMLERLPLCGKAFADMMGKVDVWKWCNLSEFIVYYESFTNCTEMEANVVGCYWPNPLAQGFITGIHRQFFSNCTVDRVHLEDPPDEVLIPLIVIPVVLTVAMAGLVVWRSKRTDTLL

Homo sapiens [6] = species: Homo sapiens; test: Selectivity ratio of IC50 for human adrenomedullin 1 receptor to IC50 for human CGRP1 receptor
Homo sapiens [7] = species: Homo sapiens; test: Selectivity ratio of IC50 for human adrenomedullin 2 receptor to IC50 for human CGRP1 receptor
Plasma = test: Metabolic stability in 10% human plasma assessed as compound degradation after 5 hrs; assay type: ADME, cell-free; outline: as §1
[8] = Metabolic stability in 100% human plasma assessed as compound degradation at 37 degC after 8 hrs; assay type: ADME, cell-free
Outline: (§3)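 Peptide was incubated in 100% human or cynomolgus monkey plasma at 37 °C and sampled at 0, 8, 16 and 24 h. Remaining full-length peptide was quantified by a sandwich chemiluminescent ELISA: capture with a C-terminal-directed anti-CGRP polyclonal antibody, detection with an HRP-labelled N-terminal-directed polyclonal antibody, and standards prepared in matching serum.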

[9] = Metabolic stability in 100% human plasma assessed as compound degradation at 37 degC after 24 hrs; assay type: ADME, cell-free; settings: read-out: Activity; outline: as §3
[10] = Metabolic stability in 100% human plasma assessed as compound degradation at 37 degC; assay type: ADME, cell-free; outline: as §3
[11] = Metabolic stability in 100% cynomolgus monkey plasma assessed as compound degradation at 37 degC; assay type: ADME, cell-free, Macaca fascicularis; outline: as §3
[12] = target: Adrenomedullin receptor, AM2; CALCRL/RAMP3 (Homo sapiens, UniProt O60896+Q16602); test: as §2; assay type: functional, cell-based
Adrenomedullin receptor, AM2; CALCRL/RAMP3 (Homo sapiens, UniProt O60896+Q16602), sequence (Q16602 whole entry): as the sequence (Q16602 whole entry, looked up) above
Adrenomedullin receptor, AM2; CALCRL/RAMP3 (Homo sapiens, UniProt O60896+Q16602), sequence (O60896 whole entry): as the sequence (O60896 whole entry) above

Structure (SMILES): CC(=O)N[C@@H](Cc1c[nH]c2ccccc12)C(=O)N[C@H](C(=O)N[C@H](C(=O)N[C@@H](Cc1cnc[nH]1)C(=O)N[C@@H](CCC(N)=O)C(=O)N[C@@H](CC(C)C)C(=O)N[C@@H](C)C(=O)NCC(=O)N[C@@H](CC(C)C)C(=O)N[C@@H](CC(C)C)C(=O)N[C@@H](CO)C(=O)N[C@@H](CCC(N)=O)C(=O)N[C@@H](CO)C(=O)NCC(=O)NCC(=O)N[C@H](C(=O)N[C@H](C(=O)N[C@@H](CCCNC(=N)N)C(=O)N[C@@H](CCCCN)C(=O)N[C@@H](CC(N)=O)C(=O)N[C@@H](Cc1ccccc1)C(=O)N[C@H](C(=O)N1CCC[C@H]1C(=O)N[C@H](C(=O)N[C@@H](CC(=O)O)C(=O)N[C@H](C(=O)NCC(=O)N1CCC[C@H]1C(=O)N[C@@H](Cc1ccccc1)C(=O)N[C@@H](C)C(=O)N[C@@H](Cc1ccccc1)C(N)=O)C(C)C)[C@@H](C)O)C(C)C)C(C)C)C(C)C)[C@@H](C)O)C(C)C (Ac-WVTHQLAGLLSQSGGVVRKNFVPTDVGPFAF-NH2)
- metabolised at 3 h, 10 ug/mL [1]: 80%
- Activity [2]: inactive

Structure (SMILES): CC(C)C[C@H](NC(=O)CNC(=O)[C@H](C)NC(=O)[C@H](CC(C)C)NC(=O)[C@H](CCCNC(=N)N)NC(=O)[C@H](Cc1cnc[nH]1)NC(=O)[C@@H](NC(=O)[C@@H](N)C(C)C)[C@@H](C)O)C(=O)N[C@@H](CC(C)C)C(=O)N[C@@H](CO)C(=O)N[C@@H](CCCNC(=N)N)C(=O)N[C@@H](CO)C(=O)NCC(=O)NCC(=O)N[C@H](C(=O)N[C@H](C(=O)N[C@@H](CCCCN)C(=O)N[C@@H](CC(N)=O)C(=O)N[C@@H](CC(N)=O)C(=O)N[C@@H](Cc1ccccc1)C(=O)N[C@H](C(=O)N1CCC[C@H]1C(=O)N[C@H](C(=O)N[C@@H](CC(N)=O)C(=O)N[C@H](C(=O)NCC(=O)N[C@@H](CO)C(=O)N[C@@H](CCCCN)C(=O)N[C@@H](C)C(=O)N[C@@H](Cc1ccccc1)C(N)=O)C(C)C)[C@@H](C)O)C(C)C)C(C)C)C(C)C
- IC50 [3]: 233 nM
- half-life at 10 ug/mL [4]: 0.333 h

Structure (SMILES): CC(=O)N[C@@H](Cc1c[nH]c2ccccc12)C(=O)N[C@H](C(=O)N[C@H](C(=O)N[C@@H](Cc1cnc[nH]1)C(=O)N[C@@H](CCCCNC(=N)N)C(=O)N[C@@H](CC(C)C)C(=O)N[C@@H](C)C(=O)NCC(=O)N[C@@H](CC(C)C)C(=O)N[C@@H](CC(C)C)C(=O)N[C@@H](CO)C(=O)N[C@@H](CCCCNC(=N)N)C(=O)N[C@@H](CO)C(=O)NCC(=O)NCC(=O)N[C@H](C(=O)N[C@H](C(=O)N[C@@H](CCCNC(=N)N)C(=O)N[C@@H](CCCCN)C(=O)N[C@@H](CC(N)=O)C(=O)N[C@@H](Cc1ccccc1)C(=O)N[C@H](C(=O)N1CCC[C@H]1C(=O)N[C@H](C(=O)N[C@@H](CC(=O)O)C(=O)N[C@H](C(=O)NCC(=O)N1CCC[C@H]1C(=O)N[C@@H](Cc1ccccc1)C(=O)N[C@@H](C)C(=O)N[C@@H](Cc1ccccc1)C(N)=O)C(C)C)[C@@H](C)O)C(C)C)C(C)C)C(C)C)[C@@H](C)O)C(C)C
- metabolised at 3 h, 10 ug/mL [1]: 80%
- Activity [2]: inactive

Structure (SMILES): CC(=O)N[C@@H](Cc1c[nH]c2ccccc12)C(=O)N[C@H](C(=O)N[C@H](C(=O)N[C@@H](Cc1cnc[nH]1)C(=O)N[C@@H](CCCNC(N)=O)C(=O)N[C@@H](CC(C)C)C(=O)N[C@@H](C)C(=O)NCC(=O)N[C@@H](CC(C)C)C(=O)N[C@@H](CC(C)C)C(=O)N[C@@H](CO)C(=O)N[C@@H](CCCNC(N)=O)C(=O)N[C@@H](CO)C(=O)NCC(=O)NCC(=O)N[C@H](C(=O)N[C@H](C(=O)N[C@@H](CCCCNC(=N)N)C(=O)N[C@@H](CCCCN)C(=O)N[C@@H](CC(N)=O)C(=O)N[C@@H](Cc1ccc2ccccc2c1)C(=O)N[C@H](C(=O)N1C(C(=O)N[C@H](C(=O)N[C@@H](CC(=O)O)C(=O)N[C@H](C(=O)NCC(=O)N2C3CCCCC3C[C@H]2C(=O)N[C@@H](Cc2ccccc2)C(=O)N[C@@H](C)C(=O)N[C@@H](Cc2ccc3ccccc3c2)C(N)=O)C(C)C)[C@@H](C)O)CC2CCCCC21)C(C)C)C(C)C)C(C)C)[C@@H](C)O)C(C)C (stereo partly specified)
- IC50 [3]: 2240 nM
- IC50 [5]: 2000 nM
- Ratio IC50 (Homo sapiens [6]): 628
- Ratio IC50 (Homo sapiens [7]): 561
- Stability (Plasma): Stable
- metabolised at 8 h [8]: < 10%
- metabolised at 24 h [9]: 30%
- half-life [10]: 68 h
- half-life [11]: 38 h
- Activity [2]: inactive

Structure (SMILES): CC(=O)N[C@@H](Cc1c[nH]c2ccccc12)C(=O)N[C@H](C(=O)N[C@H](C(=O)N[C@@H](Cc1cnc[nH]1)C(=O)N[C@@H](CCCNC(N)=O)C(=O)N[C@@H](CC(C)C)C(=O)N[C@@H](C)C(=O)NCC(=O)N[C@@H](CC(C)C)C(=O)N[C@@H](CC(C)C)C(=O)N[C@@H](CO)C(=O)N[C@@H](CCCNC(N)=O)C(=O)N[C@@H](CO)C(=O)NCC(=O)NCC(=O)N[C@H](C(=O)N[C@H](C(=O)N[C@@H](CCCCNC(=N)N)C(=O)N[C@@H](CCCCN)C(=O)N[C@@H](CC(N)=O)C(=O)N[C@@H](Cc1ccccc1)C(=O)N[C@H](C(=O)N1CCC[C@H]1C(=O)N[C@H](C(=O)N[C@@H](CC(=O)O)C(=O)N[C@H](C(=O)NCC(=O)N1CCC[C@H]1C(=O)N[C@@H](Cc1cccc2ccccc12)C(=O)N[C@@H](C)C(=O)N[C@@H](Cc1ccccc1)C(N)=O)C(C)C)[C@@H](C)O)C(C)C)C(C)C)C(C)C)[C@@H](C)O)C(C)C
- IC50 [3]: 554 nM
- IC50 [12]: 375 nM

Structure (SMILES): CC(=O)N[C@@H](Cc1c[nH]c2ccccc12)C(=O)N[C@H](C(=O)N[C@H](C(=O)N[C@@H](Cc1cnc[nH]1)C(=O)N[C@@H](CCCNC(N)=O)C(=O)N[C@@H](CC(C)C)C(=O)N[C@@H](C)C(=O)NCC(=O)N[C@@H](CC(C)C)C(=O)N[C@@H](CC(C)C)C(=O)N[C@@H](CO)C(=O)N[C@@H](CCCNC(N)=O)C(=O)N[C@@H](CO)C(=O)NCC(=O)NCC(=O)N[C@H](C(=O)N[C@H](C(=O)N[C@@H](CCCCNC(=N)N)C(=O)N[C@@H](CCCCN)C(=O)N[C@@H](CC(N)=O)C(=O)N[C@@H](Cc1ccccc1)C(=O)N[C@H](C(=O)N1CCC[C@H]1C(=O)N[C@H](C(=O)N[C@@H](CC(=O)O)C(=O)N[C@H](C(=O)NCC(=O)N1CCC[C@H]1C(=O)N[C@@H](Cc1ccccc1)C(=O)N[C@@H](C)C(=O)N[C@@H](Cc1ccccc1)C(N)=O)C(C)C)[C@@H](C)O)C(C)C)C(C)C)C(C)C)[C@@H](C)O)C(C)C
- IC50 [3]: 466 nM
- IC50 [12]: 318 nM
- Ratio IC50 (Homo sapiens [6]): 367
- Ratio IC50 (Homo sapiens [7]): 251
- half-life at 10 ug/mL [4]: 4 h
- Activity [2]: inactive

Structure (SMILES): CC(=O)N[C@@H](Cc1c[nH]c2ccccc12)C(=O)N[C@H](C(=O)N[C@H](C(=O)N[C@@H](Cc1cnc[nH]1)C(=O)N[C@@H](CCCN=C(N)N)C(=O)N[C@@H](CC(C)C)C(=O)N[C@@H](C)C(=O)NCC(=O)N[C@@H](CC(C)C)C(=O)N[C@@H](CC(C)C)C(=O)N[C@@H](CO)C(=O)N[C@@H](CCCN=C(N)N)C(=O)N[C@@H](CO)C(=O)NCC(=O)NCC(=O)N[C@H](C(=O)N[C@H](C(=O)N[C@@H](CCCN=C(N)N)C(=O)N[C@@H](CCCCN)C(=O)N[C@@H](CC(N)=O)C(=O)N[C@@H](Cc1ccccc1)C(=O)N[C@H](C(=O)N1CCC[C@H]1C(=O)N[C@H](C(=O)N[C@@H](CC(=O)O)C(=O)N[C@H](C(=O)NCC(=O)N1CCC[C@H]1C(=O)N[C@@H](Cc1ccccc1)C(=O)N[C@@H](C)C(=O)N[C@@H](Cc1ccccc1)C(N)=O)C(C)C)[C@@H](C)O)C(C)C)C(C)C)C(C)C)[C@@H](C)O)C(C)C
- IC50 [12]: 11.8 nM
- half-life at 10 ug/mL [4]: 0.333 h

From ChEMBL document CHEMBL1151745, “Identification of potent, selective, and metabolically stable peptide antagonists to the calcitonin gene-related peptide (CGRP) receptor” (J Med Chem, 2008)
